Shown are actives, neighbours in structure and some others; about 2.1% of the full set was active somewhere.
HKDC1 inhibitor: HKDC1 hexokinase inhibitors, primary screen, biochemical, fluorescence, uHTS | Q2TB90 | recombinant HKDC1, G6PDH/diaphorase resazurin coupled fluorescence | inhibition, % at 20 µM | actives 0.16% (n = 340,000) | AID 493160, 2011;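 active = inhibition above about 35% when tested at 20 µM, limit read from the data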;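 also: plate controls were DMSO wells with enzyme for no effect and DMSO wells lacking enzyme for full effect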
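Material – in-house recombinant HK5 (HKDC1) enzyme · Quantity – HKDC1 at 5 µg/mL · Buffer or medium – pH 8.0 Tris buffer with 10 mM MgCl2 · Reagent – glucose with 1 mM ATP · Dosing – single 20 µM dose · Times – reaction time 90 min, room temperature, protected from light · Technique – resorufin fluorescence at 613 nm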
B2AR ag: beta2AR agonists driving receptor internalization, primary screen, cell-based, FAP fluorogen, flow cytometry; Am2.2-beta2AR cells; Beta-2 adrenergic receptor (Homo sapiens), P07550; response, % (no concentration beside the values); actives 0.43% (n = 340,000); AID 504454, 2011;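 active = response above a set limit, near 3 SD of response in nonfluorescent compounds, cut at about 42% in these data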
UCH37 inh: inhibitors of human UCH37 deubiquitinase, primary screen, biochemical, Ub-AMC cleavage, fluorescence; purified proteasome/UCH37; inhibition, % (test concentration not listed); actives 0.33% (n = 330,000);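 active = mean inhibition over replicate wells above about 20%, limit read from the data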;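 also: 0% = compound-free wells with enzyme and 100% = wells lacking proteasome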
Target sequence (Q9Y5K5 whole entry, looked up): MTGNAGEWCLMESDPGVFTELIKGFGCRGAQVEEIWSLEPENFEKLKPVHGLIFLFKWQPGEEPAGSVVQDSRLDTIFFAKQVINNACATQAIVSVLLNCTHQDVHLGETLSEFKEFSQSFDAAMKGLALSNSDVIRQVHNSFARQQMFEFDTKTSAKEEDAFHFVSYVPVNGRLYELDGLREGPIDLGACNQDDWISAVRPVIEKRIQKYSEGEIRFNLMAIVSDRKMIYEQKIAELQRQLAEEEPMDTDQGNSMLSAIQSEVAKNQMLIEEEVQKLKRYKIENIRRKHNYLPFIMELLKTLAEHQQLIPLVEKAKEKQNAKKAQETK
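Signal – fluorescence, ex 355 nm, em 460 nm · System – Proteasome-bound UCH37 · Input – 0.15 nM proteasome as dispensed · Timing – 30 min preincubation with enzyme, 25 min cleavage at room temperature · Read-out basis – percent inhibition of cleavage signal versus uninhibited and no-proteasome wells · Medium – Tris-HCl pH 7.4 with ATP-MgCl2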
Cardio protect: cardioprotection against H2O2-induced cell death, primary screen, uHTS, H9c2 cells, ATPLite luminescence; protection from H2O2 cell death, % at 20 µM; actives 0.63% (n = 360,000); AID 588492, 2011; H9c2 cardiomyocytes, H2O2 injury protection, 2 h;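 active = compounds giving at least 50% protection of heart cells from peroxide-induced death in the single-dose screen, raw or plate-pattern-corrected value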;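 also: 0% = DMSO wells with peroxide and 100% = DMSO wells without peroxide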
aDG glyco act: activators of alpha-DG glycosylation, primary screen, uHTS, Pro5-aDG cells, AlphaScreen; actives 0.22% (n = 360,000); alpha-DG glycosylation AlphaScreen (IIH6); 0% Pro5, 100% B10-LARGE cell signal; AID 624168, 2012; activation, % at 10 µM;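 active = activation of at least 8% versus controls, or a plate z-score of at least 8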;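 also: Pro5 are CHO cells carrying HIG-tagged alpha-DG that lacks glycosylation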
PfG6PD inh: PfG6PD enzyme inhibitors, primary screen, biochemical, fluorescence intensity, uHTS; glucose-6-phosphate dehydrogenase-6-phosphogluconolactonase (Plasmodium falciparum 3D7); PfGluPho enzyme, NADPH resazurin-diaphorase fluorescence; inhibition, % at 20 µM; actives 0.78% (n = 350,000); AID 504690, 2011;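 active = inhibition reaching at least a set limit at 20 µM in the primary screen, cut at about 59% in these data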;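 also: 0% = DMSO wells with substrate and 100% = DMSO wells lacking glucose-6-phosphate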
HKDC1 act conf2: HKDC1 hexokinase activators, confirmation, biochemical, single concentration; shares compounds with HKDC1 inhibitor; recombinant HKDC1, G6PDH/diaphorase resazurin fluorescence; active compounds read low; actives 14% (n = 740); inhibition, % at 20 µM;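 active = inhibition at or below a set negative limit, negative inhibition meaning the enzyme was activated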
Starred values were filed as active, the others as inactive; nt = not tested or not shown.

SMILES	HKDC1 inhibitor	B2AR ag	UCH37 inh	Cardio protect	aDG glyco act	PfG6PD inh	HKDC1 act conf2
O=C(NN=C1CCSC1)c1cccc([N+](=O)[O-])c1	nt	nt	1	nt	nt	nt	nt
COc1ccc(CC(=O)NN=C(C)CC(=O)Nc2cccc(F)c2)cc1	nt	nt	1	nt	nt	nt	nt
COc1ccc(C2=CC3=C(Br)C(=O)C(C)(OC(=O)C4CCCC4)C(=O)C3=CO2)cc1 (stereo not given)	53*	21	2	5	0	16	-18
O=C(c1ccccc1)c1ccc(N2CCOCC2)cc1	4	3	nt	-11	0	-10	nt
Cc1csc(=NN=Cc2ccc(O)cc2)n1Cc1ccco1	nt	nt	1	nt	nt	nt	nt
COCCCn1c(=N)c(C(N)=S)cc2c(=O)n3cccc(C)c3nc21	-3	12	-31	16	0	40	nt
Cc1cc(C)n(-c2ccc(NC(=O)C3CCN(Cc4cc(C)c(C)o4)CC3)cc2)n1	41*	26	-2	-3	0	0	-23
Cc1ccc(C=Nn2c(-c3cccs3)n[nH]c2=S)cc1	nt	nt	6	nt	nt	nt	nt
CC(=NNC(=S)SCc1ccccc1)c1ccccn1	-47	3	nt	29	2	-6	-28*
Clc1ccc(-c2csc(NN=Cc3ccco3)n2)cc1	nt	nt	2	nt	nt	nt	nt
Cc1cc(=S)nc(-c2ccccn2)[nH]1	-6	-1	1	15	0	12	nt
CCc1c(C)c(C#N)c2nc3ccccc3n2c1NC	-66	3	-15	5	0	-58	-43*
Cc1ccc(C(=O)/C=C/c2cc(Br)cc(Br)c2O)o1	36*	16	nt	-5	0	-8	9
C=CCn1c(COc2ccc(CC)cc2)nnc1SCC(O)=C(C#N)c1nc2ccccc2[nH]1	nt	nt	-19	nt	nt	nt	nt
CC(=NNC(=O)c1cc(C)oc1C)c1ccc2c(c1)OCO2	nt	nt	2	nt	nt	nt	nt
CCCCCC(=O)NN=C(C)c1ccc(NC(=O)c2ccco2)cc1	nt	nt	-2	nt	nt	nt	nt
COc1cc(C(=O)NNC(=O)CCOc2cccc(Br)c2)cc(OC)c1OC	3	-6	4	0	0	-19	nt
Cc1nn(-c2ccccc2)c(Cl)c1C=NNc1nc2ccccc2[nH]1	nt	nt	5	nt	nt	nt	nt
O=C(c1ccccc1)N1CCN(C2c3cccc4cccc(c34)C2NS(=O)(=O)c2ccccc2)CC1 (stereo not given)	-34	15	3	6	0	-29	nt
O=C(NCCOC(=O)c1ccc([N+](=O)[O-])cc1)c1cccnc1	15	-2	1	-2	0	-18	nt
O=C(N/N=C/c1ccccc1OC(=O)c1ccc2c(c1)OCO2)c1ccccc1	-48	6	nt	-2	0	14	-18
Cn1c2ccccc2c(=O)c2c(=O)n(-c3ccccc3)c(C3CCCCC3)nc21	43*	-2	4	-5	0	7	18
CCCCC(C)=NNC(=O)Nc1ccccc1	nt	nt	3	nt	nt	nt	nt
Cc1ccccc1NC(=O)CSc1nnc(-c2ccco2)c(-c2ccco2)n1	15	-11	7	1	0	33	nt
CCNc1ccc(Br)cc(C(=O)/C=C/c2c(Cl)cccc2Cl)c1=O	37*	-83	7	2	0	29	-3
SMILES	HKDC1 inhibitor	B2AR ag	UCH37 inh	Cardio protect	aDG glyco act	PfG6PD inh	HKDC1 act conf2
O=C(O)c1cccc2cccc(-c3c4ccc(=O)c(O)c-4oc4c(O)c(O)ccc34)c12	70*	-2	nt	-6	0	51	36
CC(C)Nc1nnc(SCC(=O)Nc2ccc3c(c2)C(=O)c2ccccc2C3=O)s1	43*	18	5	18	-1	36	53
O=C(O)c1cccc(-c2ccc(/C=c3/sc4nc5ccccc5n4c3=O)o2)c1	48*	15	nt	12	0	27	-8
CCc1n[nH]c(=S)n1N=Cc1cc(Br)c(OC)cc1OC	nt	nt	8	nt	nt	nt	nt
C=CCN(CC=C)Cc1c(O)ccc2c1oc(=O)c1ccccc12	34	-7	-15	33	0	30	23
COCCNC(=S)NN=Cc1c2ccccc2cc2ccccc12	nt	nt	-8	nt	nt	nt	nt
CCOC(=O)N1CCN(C(=O)c2ccc3c(=O)n(-c4ccccc4F)c(=S)[nH]c3c2)CC1	-2	4	-14	3	0	-16	nt
Cc1noc(C)c1CSCC(=O)Nc1nc(-c2ccc(F)c(F)c2)cs1	7	16	2	3	2	17	nt
COc1ccc(-c2cc(N)n(CCC#N)n2)c(OC)c1	40*	3	1	2	0	-2	-35
CC(=NNC(=O)C1COc2ccccc2O1)c1ccc(N2CCOCC2)cc1 (stereo not given)	nt	nt	-1	nt	nt	nt	nt
Cc1cc(SCC(=O)N/N=C/c2ccc(O)c(O)c2O)c(C)cc1Br	45*	-2	nt	41	1	-5	8
O=C(NCCc1ccccc1)C(c1cccs1)N(C(=O)CCl)c1ccc(Cl)cc1 (stereo not given)	37*	-59	2	-26	0	-1	23
O=c1cc(-c2cccc(Br)c2)nc(-c2ccccc2F)o1	31	-10	1	8	0	0	12
O=C(O)c1ccc2ncsc2c1	41*	0	-2	3	0	4	48
Clc1ccc(CON=Cc2cccs2)cc1	nt	nt	1	nt	nt	nt	nt
O=C(CCl)N1c2ccccc2Sc2c1ccc1ccccc21	44*	11	4	-3	1	23	5
O=C(O)c1ccc(N=Cc2c(O)ccc3ccccc23)cc1	33	7	13	8	0	36	43
COCCCNC(=O)c1c(N)n(-c2cccc(S(N)(=O)=O)c2)c2nc3ccccc3nc12	2	-2	-263	15	0	11	nt
O=C(CN1C(=O)/C(=C2\SC(=S)N(CCS(=O)(=O)O)C2=O)c2ccccc21)Nc1cccc(Br)c1	58*	-15	18	-1	1	24	13
COc1ccccc1Nc1ccc2c(O)cc(S(=O)(=O)O)cc2c1	38*	6	-10	1	0	32	9
O=C1C(Cl)=C(N2CCCCC2)C(=O)C(Cl)=C1c1cnc(N2CCCCC2)s1	70*	35	-26	4	0	88*	49

Source: PubChem (several laboratories)
